Article PMC5766692 (Journal of Ginseng Research, 2017)

Assays:
[1] = Stability of the analytes in rat plasma under different conditions; type: in vitro ADME; details: for Freeze–thaw stability, accuracy (mean ± SD): three freeze (−80°C)-thaw (room temperature) cycles; for Long-term stability, accuracy (mean ± SD): −80°C for 1 mo
How it was run: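 Rat plasma QC samples (low, medium, high) run in five replicates by UPLC-MS/MS with digoxin IS. Long-term: stored at −80°C for 1 mo. Freeze–thaw: three cycles of −80°C freezing and room-temperature thawing. Post-preparative: extracted QC samples held in the autosampler at 15°C for 24 h. Precision […] taken as relative standard deviation of QC concentrations.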

[2] = type: in vivo, Sprague Dawley rats; details: rat plasma, oral WG, RG, FG extracts and free ginsenosides; for Time of first peak of the plasma concentration-time curve / Time of second peak of the plasma concentration-time curve: bimodal curve
How it was run: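 Male Sprague Dawley rats (240–260 g), fasted 12 h with water allowed, 5 per group. Dosed orally with 70% ethanol ginseng decoctions or a water mixture of pure ginsenosides (25, 86, 45, 42 mg/kg). Retro-orbital blood taken 0.083–36 h; plasma acetonitrile-precipitated with digoxin IS, dried, redissolved in methanol. Analysed by C18 UPLC-MS/MS in positive ion mode; profiles mean ± SD.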

[3] = type: in vivo, Sprague Dawley rats; details: rats, 30 min after oral RG, WG, FG extracts and free ginsenosides; heart, liver, spleen, lungs, kidneys, brain, muscle, testes
[4] = Stability of the analytes in rat tissue homogenates under different conditions; type: in vitro ADME; details: for Short-term stability, accuracy (mean ± SD) / Freeze–thaw stability, accuracy (mean ± SD) / Long-term stability, accuracy (mean ± SD): tissue; for Freeze–thaw stability, accuracy (mean ± SD): three freeze (−80°C)-thaw (room temperature) cycles; for Long-term stability, accuracy (mean ± SD): −80°C for 1 mo
How it was run: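 Tissues rinsed in pH 7.4 sodium phosphate buffer, 0.5 g homogenised in 1 mL saline, then acetonitrile and digoxin IS added. Supernatant dried and redissolved in methanol for UPLC-MS/MS. QC tissue samples run in five replicates after storage at −80°C for 1 mo. Brain QC samples also put through three −80°C/room-temperature freeze–thaw cycles.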

[5] = mouse; higher than free ginsenoside Re; cited from earlier work

| SMILES | Short-term stability, accuracy (mean ± SD) ([1]; plasma, spiked 2.0 μg/mL) [%] | Freeze–thaw stability, accuracy (mean ± SD) ([1]; plasma, spiked 2.0 μg/mL) [%] | Long-term stability, accuracy (mean ± SD) ([1]; plasma, spiked 2.0 μg/mL) [%] | Stability in rat plasma during sample extraction and storage [1] | Tissue distribution (main tissues) [3] | Stability in the various tissue homogenates during sample extraction and storage [4] | Short-term stability, accuracy (mean ± SD) ([4]; spiked 0.2 μg/mL) [%] | Freeze–thaw stability, accuracy (mean ± SD) ([4]; spiked 0.2 μg/mL) [%] | Long-term stability, accuracy (mean ± SD) ([4]; spiked 0.2 μg/mL) [%] | Short-term stability, accuracy (mean ± SD) ([4]; spiked 0.5 μg/mL) [%] | Freeze–thaw stability, accuracy (mean ± SD) ([4]; spiked 0.5 μg/mL) [%] | Long-term stability, accuracy (mean ± SD) ([4]; spiked 0.5 μg/mL) [%] | Short-term stability, accuracy (mean ± SD) ([4]; spiked 1.0 μg/mL) [%] | Freeze–thaw stability, accuracy (mean ± SD) ([4]; spiked 1.0 μg/mL) [%] | Long-term stability, accuracy (mean ± SD) ([4]; spiked 1.0 μg/mL) [%] | Short-term stability, accuracy (mean ± SD) ([1]; plasma, spiked 1.0 μg/mL) [%] | Freeze–thaw stability, accuracy (mean ± SD) ([1]; plasma, spiked 1.0 μg/mL) [%] | Long-term stability, accuracy (mean ± SD) ([1]; plasma, spiked 1.0 μg/mL) [%] | Time of first peak of the plasma concentration-time curve [2] [min] | Time of second peak of the plasma concentration-time curve [2] [h] | also measured |
| --- | --- | --- | --- | --- | --- | --- | --- | --- | --- | --- | --- | --- | --- | --- | --- | --- | --- | --- | --- | --- | --- |
| CC(C)=CCC[C@](C)(O[C@@H]1O[C@H](CO[C@@H]2O[C@H](CO)[C@@H](O)[C@H](O)[C@H]2O)[C@@H](O)[C@H](O)[C@H]1O)[C@H]1CC[C@]2(C)[C@@H]1[C@H](O)C[C@@H]1[C@@]3(C)CC[C@H](O[C@@H]4O[C@H](CO)[C@@H](O)[C@H](O)[C@H]4O[C@@H]4O[C@H](CO)[C@@H](O)[C@H](O)[C@H]4O)C(C)(C)[C@@H]3CC[C@]12C [Rb1] | 91.3 ± 5.3 | 96.2 ± 8.5 | 95.6 ± 7.7 | stable | mainly distributed in the heart | stable | 102.4 ± 5.1 | 108.5 ± 6.0 | 104.5 ± 8.6 | 101.1 ± 7.0 | 109.2 ± 8.1 | 108.1 ± 6.7 | 105.0 ± 5.1 | 103.7 ± 7.0 | 101.0 ± 8.7 | – | – | – | – | – | Short-term stability, accuracy (mean ± SD) ([1]; plasma, spiked 5.0 μg/mL): 91.5 ± 6.8%; Freeze–thaw stability, accuracy (mean ± SD) ([1]; plasma, spiked 5.0 μg/mL): 103.3 ± 6.0%; Long-term stability, accuracy (mean ± SD) ([1]; plasma, spiked 5.0 μg/mL): 106.6 ± 6.8%; Short-term stability, accuracy (mean ± SD) ([1]; plasma, spiked 10 μg/mL): 94.4 ± 7.9%; Post-preparative stability, accuracy (mean ± SD) ([1]; plasma, spiked 10 μg/mL, extracted samples in automatic sampler at 15°C for 24 h): 94.5 ± 8.0%; Freeze–thaw stability, accuracy (mean ± SD) ([1]; plasma, spiked 10 μg/mL): 98.5 ± 8.2%; Long-term stability, accuracy (mean ± SD) ([1]; plasma, spiked 10 μg/mL): 93.9 ± 8.5%; Time of the single peak of the plasma concentration-time curve [2]: 8 to 10 h |
| CC(C)=CCC[C@](C)(O[C@@H]1O[C@H](CO)[C@@H](O)[C@H](O)[C@H]1O)[C@H]1CC[C@]2(C)[C@@H]1[C@H](O)C[C@@H]1[C@@]3(C)CC[C@H](O)C(C)(C)[C@@H]3[C@@H](O[C@@H]3O[C@H](CO)[C@@H](O)[C@H](O)[C@H]3O[C@@H]3O[C@@H](C)[C@H](O)[C@@H](O)[C@H]3O)C[C@]12C [Re] | – | – | – | stable | mainly distributed in the heart and lungs | stable | 92.4 ± 4.8 | 100.7 ± 7.4 | 103.8 ± 6.5 | – | – | – | – | – | – | 97.6 ± 3.5 | 99.0 ± 7.4 | 92.2 ± 7.4 | 15 to 30 | 8 to 12 | Short-term stability, accuracy (mean ± SD) ([1]; plasma, spiked 0.1 μg/mL): 102.5 ± 9.0%; Freeze–thaw stability, accuracy (mean ± SD) ([1]; plasma, spiked 0.1 μg/mL): 93.3 ± 6.2%; Long-term stability, accuracy (mean ± SD) ([1]; plasma, spiked 0.1 μg/mL): 96.6 ± 4.1%; Short-term stability, accuracy (mean ± SD) ([1]; plasma, spiked 0.5 μg/mL): 94.4 ± 4.4%; Freeze–thaw stability, accuracy (mean ± SD) ([1]; plasma, spiked 0.5 μg/mL): 97.5 ± 7.0%; Long-term stability, accuracy (mean ± SD) ([1]; plasma, spiked 0.5 μg/mL): 98.7 ± 5.0%; Absorption of ginsenoside Re from ginseng berry extract [5]: 0.33–0.75%; Short-term stability, accuracy (mean ± SD) ([4]; spiked 0.01 μg/mL): 92.2 ± 8.7%; Freeze–thaw stability, accuracy (mean ± SD) ([4]; spiked 0.01 μg/mL): 92.7 ± 8.0%; Long-term stability, accuracy (mean ± SD) ([4]; spiked 0.01 μg/mL): 93.2 ± 5.8%; Short-term stability, accuracy (mean ± SD) ([4]; spiked 0.05 μg/mL): 96.6 ± 2.8%; Freeze–thaw stability, accuracy (mean ± SD) ([4]; spiked 0.05 μg/mL): 103.5 ± 5.5%; Long-term stability, accuracy (mean ± SD) ([4]; spiked 0.05 μg/mL): 105.5 ± 9.4% |
| CC(C)=CCC[C@](C)(O[C@@H]1O[C@H](CO)[C@@H](O)[C@H](O)[C@H]1O)[C@H]1CC[C@]2(C)[C@@H]1[C@H](O)C[C@@H]1[C@@]3(C)CC[C@H](O)C(C)(C)[C@@H]3[C@@H](O[C@@H]3O[C@H](CO)[C@@H](O)[C@H](O)[C@H]3O)C[C@]12C [Rg1] | 92.1 ± 8.6 | 94.3 ± 4.0 | 94.6 ± 5.6 | stable | extensively distributed in the heart, lungs, and kidneys | stable | 92.3 ± 6.6 | 95.3 ± 6.6 | 92.3 ± 7.5 | – | – | – | – | – | – | 93.2 ± 7.0 | 107.0 ± 8.2 | 103.1 ± 9.4 | 15 to 30 | 8 to 12 | Short-term stability, accuracy (mean ± SD) ([1]; plasma, spiked 0.5 μg/mL): 102.0 ± 6.4%; Freeze–thaw stability, accuracy (mean ± SD) ([1]; plasma, spiked 0.5 μg/mL): 106.1 ± 3.4%; Long-term stability, accuracy (mean ± SD) ([1]; plasma, spiked 0.5 μg/mL): 103.7 ± 8.0%; Short-term stability, accuracy (mean ± SD) ([4]; spiked 0.01 μg/mL): 92.2 ± 2.3%; Freeze–thaw stability, accuracy (mean ± SD) ([4]; spiked 0.01 μg/mL): 100.2 ± 3.6%; Long-term stability, accuracy (mean ± SD) ([4]; spiked 0.01 μg/mL): 101.9 ± 5.3%; Short-term stability, accuracy (mean ± SD) ([4]; spiked 0.05 μg/mL): 102.5 ± 3.1%; Freeze–thaw stability, accuracy (mean ± SD) ([4]; spiked 0.05 μg/mL): 93.5 ± 9.1%; Long-term stability, accuracy (mean ± SD) ([4]; spiked 0.05 μg/mL): 94.7 ± 7.4% |
| CC(C)=CCC[C@](C)(O[C@@H]1O[C@H](CO)[C@@H](O)[C@H](O)[C@H]1O)[C@H]1CC[C@]2(C)[C@@H]1[C@H](O)C[C@@H]1[C@@]3(C)CC[C@H](O[C@@H]4O[C@H](CO)[C@@H](O)[C@H](O)[C@H]4O[C@@H]4O[C@H](CO)[C@@H](O)[C@H](O)[C@H]4O)C(C)(C)[C@@H]3CC[C@]12C [Rd] | 105.3 ± 6.0 | 104.3 ± 8.6 | 102.5 ± 2.3 | stable | mainly distributed in the kidneys | stable | 107.2 ± 7.3 | 96.5 ± 8.4 | 95.5 ± 5.6 | 106.4 ± 8.5 | 95.7 ± 9.5 | 92.0 ± 9.4 | 93.8 ± 5.1 | 99.6 ± 3.4 | 94.4 ± 7.0 | 94.6 ± 5.2 | 106.5 ± 6.5 | 102.3 ± 9.6 | 15 to 30 | 8 to 12 | Short-term stability, accuracy (mean ± SD) ([1]; plasma, spiked 0.1 μg/mL): 92.3 ± 4.3%; Freeze–thaw stability, accuracy (mean ± SD) ([1]; plasma, spiked 0.1 μg/mL): 92.5 ± 7.7%; Long-term stability, accuracy (mean ± SD) ([1]; plasma, spiked 0.1 μg/mL): 93.6 ± 8.5% |
